Values joined by “and” are separate entries in the source; they are usually repeats but may differ in a detail not shown here. Equal values may be shown once.
Test system: U2OS
Assay: Multiplex assay against U2OS
Assay type: toxicity, cell-based
Settings: human
Summary of the method: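 Imaging took place on a CQ1 microscope at 37°C and 5% CO2 once compound had been added to live cells stained at seeding with Hoechst33342, BioTracker Green Microtubule Cytoskeleton Dye, MitoTracker Red and Annexin V Alexa Fluor 680. CellPathfinder machine-learning gating classed cells as Hoechst high-intensity objects or normal cells, classed normal cells as having healthy, pyknosed or fragmented nuclei, and classed pyknosed cells as mitotic or apoptotic. Tubulin, mitochondrial-mass and membrane-permeability phenotypes are per cents of the healthy-nucleus cells.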

[1] = 12 h, 1 µM, compound concentration 1 uM
[2] = 12 h, 10 µM, compound concentration 10 uM
[3] = 24 h, 1 µM, compound concentration 1 uM
[4] = 24 h, 10 µM, compound concentration 10 uM
[5] = 48 h, 1 µM, compound concentration 1 uM
[6] = 48 h, 10 µM, compound concentration 10 uM

## Cc1c(CC(=O)O)c2cccnc2n1Cc1ccc(S(C)(=O)=O)cc1C(F)(F)F [FEVIPIPRANT]
[1]
  Population Apoptotic (%): 80% and 50%
  Population Fragmented Nuclei (%): 25% and 22%
  Population Healthy Nuclei (%): 64% and 72%
  Population Hoechst High Intensity Objects (%): 1%
  Population Membrane Permeable-Phenotype (%): 2% and 8%
  Population Mitochondria Different-Phenotype (%): 2% and 1%
  Population Mitotic Cells (%): 19% and 50%
  Population Normal (%): 98%
  Population Pyknosed Nuclei (%): 9% and 5%
  Population Tubulin-Different-Phenotype (%): 0% and 9%
  Total Cell Count: 224 and 118
[2]
  Population Apoptotic (%): 90% and 100%
  Population Fragmented Nuclei (%): 27% and 22%
  Population Healthy Nuclei (%): 65% and 73%
  Population Hoechst High Intensity Objects (%): 2% and 0%
  Population Membrane Permeable-Phenotype (%): 3% and 8%
  Population Mitochondria Different-Phenotype (%): 0% and 3%
  Population Mitotic Cells (%): 9% and 0%
  Population Normal (%): 97% and 99%
  Population Pyknosed Nuclei (%): 7% and 3%
  Population Tubulin-Different-Phenotype (%): 1% and 4%
  Total Cell Count: 287 and 116
[3]
  Population Apoptotic (%): 80% and 66%
  Population Fragmented Nuclei (%): 20% and 17%
  Population Healthy Nuclei (%): 71% and 74%
  Population Hoechst High Intensity Objects (%): 2% and 0%
  Population Membrane Permeable-Phenotype (%): 1% and 9%
  Population Mitochondria Different-Phenotype (%): 3% and 0%
  Population Mitotic Cells (%): 20% and 33%
  Population Normal (%): 97% and 100%
  Population Pyknosed Nuclei (%): 8%
  Population Tubulin-Different-Phenotype (%): 1% and 10%
  Total Cell Count: 256 and 145
[4]
  Population Apoptotic (%): 96% and 100%
  Population Fragmented Nuclei (%): 20% and 12%
  Population Healthy Nuclei (%): 70% and 78%
  Population Hoechst High Intensity Objects (%): 0% and 1%
  Population Membrane Permeable-Phenotype (%): 5% and 8%
  Population Mitochondria Different-Phenotype (%): 3% and 2%
  Population Mitotic Cells (%): 3% and 0%
  Population Normal (%): 99% and 98%
  Population Pyknosed Nuclei (%): 8%
  Population Tubulin-Different-Phenotype (%): 3%
  Total Cell Count: 326 and 119
[5]
  Population Apoptotic (%): 65% and 90%
  Population Fragmented Nuclei (%): 18% and 20%
  Population Healthy Nuclei (%): 71% and 67%
  Population Hoechst High Intensity Objects (%): 2%
  Population Membrane Permeable-Phenotype (%): 4% and 8%
  Population Mitochondria Different-Phenotype (%): 3% and 5%
  Population Normal (%): 97%
  Population Pyknosed Nuclei (%): 10% and 12%
  Population Tubulin-Different-Phenotype (%): 2% and 9%
  Total Cell Count: 379 and 187
[6]
  Population Apoptotic (%): 91% and 100%
  Population Fragmented Nuclei (%): 17% and 15%
  Population Healthy Nuclei (%): 73% and 76%
  Population Hoechst High Intensity Objects (%): 1% and 3%
  Population Membrane Permeable-Phenotype (%): 4% and 5%
  Population Mitochondria Different-Phenotype (%): 3% and 1%
  Population Mitotic Cells (%): 8% and 0%
  Population Normal (%): 98% and 96%
  Population Pyknosed Nuclei (%): 8%
  Population Tubulin-Different-Phenotype (%): 3%
  Total Cell Count: 408 and 158

## COCCNc1cc(NC(=O)N2CCCc3cc(CN4CCN(C)CC4=O)c(C=O)nc32)ncc1C#N [FGF401]
[1]
  Population Apoptotic (%): 50% and 42.86%
  Population Fragmented Nuclei (%): 2.96% and 1.3%
  Population Healthy Nuclei (%): 87.87% and 85.06%
  Population Hoechst High Intensity Objects (%): 0%
  Population Membrane Permeable-Phenotype (%): 2.15% and 0%
  Population Mitochondria Different-Phenotype (%): 0% and 2.29%
  Population Mitotic Cells (%): 50% and 57.14%
  Population Normal (%): 100%
  Population Pyknosed Nuclei (%): 9.16% and 13.64%
  Population Tubulin-Different-Phenotype (%): 2.15% and 0.76%
  Total Cell Count: 371 and 154
[2]
  Population Apoptotic (%): 37.5% and 26.32%
  Population Fragmented Nuclei (%): 0.72% and 5.88%
  Population Healthy Nuclei (%): 91.65% and 82.94%
  Population Hoechst High Intensity Objects (%): 0.24% and 0%
  Population Membrane Permeable-Phenotype (%): 1.3% and 4.26%
  Population Mitochondria Different-Phenotype (%): 0% and 3.55%
  Population Mitotic Cells (%): 62.5% and 73.68%
  Population Normal (%): 99.76% and 100%
  Population Pyknosed Nuclei (%): 7.64% and 11.18%
  Population Tubulin-Different-Phenotype (%): 0.52% and 0%
  Total Cell Count: 420 and 170
[3]
  Population Apoptotic (%): 48.94% and 42.31%
  Population Fragmented Nuclei (%): 1.93% and 2.97%
  Population Healthy Nuclei (%): 88.97% and 84.16%
  Population Hoechst High Intensity Objects (%): 0.19% and 0%
  Population Membrane Permeable-Phenotype (%): 0.87% and 1.18%
  Population Mitochondria Different-Phenotype (%): 0.87% and 4.71%
  Population Mitotic Cells (%): 51.06% and 57.69%
  Population Normal (%): 99.81% and 100%
  Population Pyknosed Nuclei (%): 9.09% and 12.87%
  Population Tubulin-Different-Phenotype (%): 0.87% and 0%
  Total Cell Count: 518 and 202
[4]
  Population Apoptotic (%): 43.18% and 34.29%
  Population Fragmented Nuclei (%): 1.85% and 3.54%
  Population Healthy Nuclei (%): 90.04% and 80.97%
  Population Hoechst High Intensity Objects (%): 0%
  Population Membrane Permeable-Phenotype (%): 1.23% and 2.19%
  Population Mitochondria Different-Phenotype (%): 0% and 3.28%
  Population Mitotic Cells (%): 56.82% and 65.71%
  Population Normal (%): 100%
  Population Pyknosed Nuclei (%): 8.12% and 15.49%
  Population Tubulin-Different-Phenotype (%): 0.61% and 1.09%
  Total Cell Count: 542 and 226
[5]
  Population Apoptotic (%): 45.12% and 50%
  Population Fragmented Nuclei (%): 4.25% and 1.54%
  Population Healthy Nuclei (%): 87.05% and 87.38%
  Population Hoechst High Intensity Objects (%): 0%
  Population Membrane Permeable-Phenotype (%): 0.73% and 3.17%
  Population Mitochondria Different-Phenotype (%): 0.49% and 4.23%
  Population Mitotic Cells (%): 54.88% and 50%
  Population Normal (%): 100%
  Population Pyknosed Nuclei (%): 8.7% and 11.08%
  Population Tubulin-Different-Phenotype (%): 0.73% and 0.7%
  Total Cell Count: 942 and 325
[6]
  Population Apoptotic (%): 39.42% and 53.49%
  Population Fragmented Nuclei (%): 2% and 2.76%
  Population Healthy Nuclei (%): 87.6% and 86.43%
  Population Hoechst High Intensity Objects (%): 0% and 0.25%
  Population Membrane Permeable-Phenotype (%): 1.14% and 2.62%
  Population Mitochondria Different-Phenotype (%): 0.11% and 1.45%
  Population Mitotic Cells (%): 60.58% and 46.51%
  Population Normal (%): 100% and 99.75%
  Population Pyknosed Nuclei (%): 10.4% and 10.8%
  Population Tubulin-Different-Phenotype (%): 0.91% and 1.16%
  Total Cell Count: 1000 and 399

## CC(C)(O)c1cnc(N2C[C@@]3(CCC[C@](C)(Cn4cnc5ccc(C#N)cc54)C3)OC2=O)cn1 [GSK2798745]
[1]
  Population Apoptotic (%): 63.64% and 30.77%
  Population Fragmented Nuclei (%): 3.45% and 3.94%
  Population Healthy Nuclei (%): 87.8% and 85.83%
  Population Hoechst High Intensity Objects (%): 0%
  Population Membrane Permeable-Phenotype (%): 0.6% and 4.59%
  Population Mitochondria Different-Phenotype (%): 0.3% and 10.09%
  Population Mitotic Cells (%): 36.36% and 69.23%
  Population Normal (%): 100%
  Population Pyknosed Nuclei (%): 8.75% and 10.24%
  Population Tubulin-Different-Phenotype (%): 1.51% and 0%
  Total Cell Count: 377 and 127
[2]
  Population Apoptotic (%): 39.02% and 48.39%
  Population Fragmented Nuclei (%): 1.62% and 2.98%
  Population Healthy Nuclei (%): 87.33% and 78.57%
  Population Hoechst High Intensity Objects (%): 0%
  Population Membrane Permeable-Phenotype (%): 2.16% and 6.06%
  Population Mitotic Cells (%): 60.98% and 51.61%
  Population Normal (%): 100%
  Population Pyknosed Nuclei (%): 11.05% and 18.45%
  Population Tubulin-Different-Phenotype (%): 3.7% and 1.52%
  Total Cell Count: 371 and 168
[3]
  Population Apoptotic (%): 40.48% and 23.53%
  Population Fragmented Nuclei (%): 1.65% and 5.56%
  Population Healthy Nuclei (%): 89.67% and 83.95%
  Population Hoechst High Intensity Objects (%): 0%
  Population Membrane Permeable-Phenotype (%): 0.23% and 2.94%
  Population Mitochondria Different-Phenotype (%): 0.23% and 2.94%
  Population Mitotic Cells (%): 59.52% and 76.47%
  Population Normal (%): 100%
  Population Pyknosed Nuclei (%): 8.68% and 10.49%
  Population Tubulin-Different-Phenotype (%): 0.69% and 0%
  Total Cell Count: 484 and 162
[4]
  Population Apoptotic (%): 44% and 37.5%
  Population Fragmented Nuclei (%): 1.39% and 4.31%
  Population Healthy Nuclei (%): 88.71% and 84.21%
  Population Hoechst High Intensity Objects (%): 0.2% and 0%
  Population Membrane Permeable-Phenotype (%): 1.34% and 6.25%
  Population Mitochondria Different-Phenotype (%): 0.67% and 8.52%
  Population Mitotic Cells (%): 56% and 62.5%
  Population Normal (%): 99.8% and 100%
  Population Pyknosed Nuclei (%): 9.9% and 11.48%
  Population Tubulin-Different-Phenotype (%): 3.12% and 1.7%
  Total Cell Count: 506 and 209
[5]
  Population Apoptotic (%): 34.95% and 33.33%
  Population Fragmented Nuclei (%): 3.43% and 2.22%
  Population Healthy Nuclei (%): 85.16% and 84.44%
  Population Hoechst High Intensity Objects (%): 0%
  Population Membrane Permeable-Phenotype (%): 1.17% and 3.07%
  Population Mitochondria Different-Phenotype (%): 0.13% and 4.82%
  Population Mitotic Cells (%): 65.05% and 66.67%
  Population Normal (%): 100%
  Population Pyknosed Nuclei (%): 11.41% and 13.33%
  Population Tubulin-Different-Phenotype (%): 0.52% and 1.32%
[6]
  Population Apoptotic (%): 52.17% and 44.9%
  Population Fragmented Nuclei (%): 2.1% and 0.91%
  Population Healthy Nuclei (%): 87.73% and 84.29%
  Population Hoechst High Intensity Objects (%): 0%
  Population Membrane Permeable-Phenotype (%): 1.26% and 1.79%
  Population Mitochondria Different-Phenotype (%): 0.5% and 9.68%
  Population Mitotic Cells (%): 47.83% and 55.1%
  Population Normal (%): 100%
  Population Pyknosed Nuclei (%): 10.17% and 14.8%
  Population Tubulin-Different-Phenotype (%): 3.65% and 0.36%
  Total Cell Count: 905 and 331

Reference: ChEMBL document CHEMBL5724801, “EUbOPEN Chemogenomics Library - Multiplex” (2024)
